Measured values: ChEMBL document CHEMBL5058577, “EUbOPEN Chemogenomics Library 2 (Multiplex)” (2022)

Tested on: Fibroblast
Experiment: Multiplex assay against human fibroblast
Assay type: toxicity, cell-based
Outline: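 Tubulin, mitochondrial-mass and membrane-permeability phenotypes are per cents of healthy-nucleus cells. Cells were gated by CellPathfinder machine learning into Hoechst high-intensity objects or normal cells, normal cells into healthy, pyknosed or fragmented nuclei, and pyknosed cells into mitotic or apoptotic. Before that, live cells stained at seeding with Hoechst33342, BioTracker Green Microtubule Cytoskeleton Dye, MitoTracker Red and Annexin V Alexa Fluor 680 were imaged on a CQ1 microscope at 37°C and 5% CO2 after compound addition.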

[1] = 12 h, 1 µM, compound concentration 1 uM, replicate 1
[2] = 12 h, 1 µM, compound concentration 1 uM, replicate 2
[3] = 12 h, 10 µM, compound concentration 10 uM, replicate 1
[4] = 12 h, 10 µM, compound concentration 10 uM, replicate 2
[5] = 24 h, 1 µM, compound concentration 1 uM, replicate 1
[6] = 24 h, 1 µM, compound concentration 1 uM, replicate 2
[7] = 24 h, 10 µM, compound concentration 10 uM, replicate 1
[8] = 24 h, 10 µM, compound concentration 10 uM, replicate 2
[9] = 48 h, 1 µM, compound concentration 1 uM, replicate 1
[10] = 48 h, 1 µM, compound concentration 1 uM, replicate 2
[11] = 48 h, 10 µM, compound concentration 10 uM, replicate 1
[12] = 48 h, 10 µM, compound concentration 10 uM, replicate 2

## Nc1nc(-c2ccco2)c2cnn(Cc3ccccc3F)c2n1
[1]
  Population Apoptotic (%): 50%
  Population Fragmented Nuclei (%): 10%
  Population Healthy Nuclei (%): 78%
  Population Hoechst High Intensity Objects (%): 0%
  Population Membrane Permeable-Phenotype (%): 1%
  Population Mitochondria Different-Phenotype (%): 2%
  Population Mitotic Cells (%): 50%
  Population Normal (%): 99%
  Population Pyknosed Nuclei (%): 11%
  Population Tubulin-Different-Phenotype (%): 26%
  Total Cell Count: 189
[2]
  Population Apoptotic (%): 45%
  Population Fragmented Nuclei (%): 31%
  Population Healthy Nuclei (%): 50%
  Population Hoechst High Intensity Objects (%): 6%
  Population Membrane Permeable-Phenotype (%): 2%
  Population Mitochondria Different-Phenotype (%): 5%
  Population Mitotic Cells (%): 54%
  Population Normal (%): 93%
  Population Pyknosed Nuclei (%): 17%
  Population Tubulin-Different-Phenotype (%): 42%
  Total Cell Count: 144
[3]
  Population Apoptotic (%): 54%
  Population Fragmented Nuclei (%): 16%
  Population Healthy Nuclei (%): 61%
  Population Hoechst High Intensity Objects (%): 8%
  Population Membrane Permeable-Phenotype (%): 0%
  Population Mitochondria Different-Phenotype (%): 7%
  Population Mitotic Cells (%): 45%
  Population Normal (%): 91%
  Population Pyknosed Nuclei (%): 21%
  Population Tubulin-Different-Phenotype (%): 38%
  Total Cell Count: 123
[4]
  Population Apoptotic (%): 47%
  Population Fragmented Nuclei (%): 39%
  Population Healthy Nuclei (%): 44%
  Population Hoechst High Intensity Objects (%): 10%
  Population Membrane Permeable-Phenotype (%): 5%
  Population Mitochondria Different-Phenotype (%): 13%
  Population Mitotic Cells (%): 52%
  Population Normal (%): 89%
  Population Pyknosed Nuclei (%): 16%
  Population Tubulin-Different-Phenotype (%): 51%
  Total Cell Count: 147
[5]
  Population Apoptotic (%): 50%
  Population Fragmented Nuclei (%): 9%
  Population Healthy Nuclei (%): 82%
  Population Hoechst High Intensity Objects (%): 0%
  Population Membrane Permeable-Phenotype (%): 0%
  Population Mitochondria Different-Phenotype (%): 2%
  Population Mitotic Cells (%): 50%
  Population Normal (%): 100%
  Population Pyknosed Nuclei (%): 7%
  Population Tubulin-Different-Phenotype (%): 24%
  Total Cell Count: 180
[6]
  Population Apoptotic (%): 56%
  Population Fragmented Nuclei (%): 29%
  Population Healthy Nuclei (%): 53%
  Population Hoechst High Intensity Objects (%): 6%
  Population Membrane Permeable-Phenotype (%): 4%
  Population Mitochondria Different-Phenotype (%): 5%
  Population Mitotic Cells (%): 43%
  Population Normal (%): 93%
  Population Pyknosed Nuclei (%): 17%
  Population Tubulin-Different-Phenotype (%): 37%
  Total Cell Count: 139
[7]
  Population Apoptotic (%): 70%
  Population Fragmented Nuclei (%): 19%
  Population Healthy Nuclei (%): 66%
  Population Hoechst High Intensity Objects (%): 6%
  Population Membrane Permeable-Phenotype (%): 1%
  Population Mitochondria Different-Phenotype (%): 8%
  Population Mitotic Cells (%): 29%
  Population Normal (%): 93%
  Population Pyknosed Nuclei (%): 14%
  Population Tubulin-Different-Phenotype (%): 39%
  Total Cell Count: 127
[8]
  Population Apoptotic (%): 43%
  Population Fragmented Nuclei (%): 43%
  Population Healthy Nuclei (%): 44%
  Population Hoechst High Intensity Objects (%): 8%
  Population Membrane Permeable-Phenotype (%): 15%
  Population Mitochondria Different-Phenotype (%): 5%
  Population Mitotic Cells (%): 56%
  Population Normal (%): 91%
  Population Pyknosed Nuclei (%): 11%
  Population Tubulin-Different-Phenotype (%): 46%
  Total Cell Count: 147
[9]
  Population Apoptotic (%): 45%
  Population Fragmented Nuclei (%): 16%
  Population Healthy Nuclei (%): 77%
  Population Hoechst High Intensity Objects (%): 3%
  Population Membrane Permeable-Phenotype (%): 2%
  Population Mitochondria Different-Phenotype (%): 1%
  Population Mitotic Cells (%): 54%
  Population Normal (%): 96%
  Population Pyknosed Nuclei (%): 6%
  Population Tubulin-Different-Phenotype (%): 26%
  Total Cell Count: 182
[10]
  Population Apoptotic (%): 57%
  Population Fragmented Nuclei (%): 41%
  Population Healthy Nuclei (%): 48%
  Population Hoechst High Intensity Objects (%): 6%
  Population Membrane Permeable-Phenotype (%): 4%
  Population Mitochondria Different-Phenotype (%): 9%
  Population Mitotic Cells (%): 42%
  Population Normal (%): 93%
  Population Pyknosed Nuclei (%): 10%
  Population Tubulin-Different-Phenotype (%): 37%
  Total Cell Count: 147
[11]
  Population Apoptotic (%): 80%
  Population Fragmented Nuclei (%): 25%
  Population Healthy Nuclei (%): 65%
  Population Hoechst High Intensity Objects (%): 9%
  Population Membrane Permeable-Phenotype (%): 0%
  Population Mitochondria Different-Phenotype (%): 10%
  Population Mitotic Cells (%): 20%
  Population Normal (%): 90%
  Population Pyknosed Nuclei (%): 9%
  Population Tubulin-Different-Phenotype (%): 27%
  Total Cell Count: 115
[12]
  Population Apoptotic (%): 50%
  Population Fragmented Nuclei (%): 50%
  Population Healthy Nuclei (%): 38%
  Population Hoechst High Intensity Objects (%): 5%
  Population Membrane Permeable-Phenotype (%): 16%
  Population Mitotic Cells (%): 50%
  Population Normal (%): 94%
  Population Pyknosed Nuclei (%): 10%
  Population Tubulin-Different-Phenotype (%): 51%
  Total Cell Count: 155
